Measured values published in ChEMBL document CHEMBL4261658, “4-Hydroxy-3-nitro-5-ureido-benzenesulfonamides Selectively Target the Tumor-Associated Carbonic Anhydrase Isoforms IX and XII Showing Hypoxia-Enhanced Antiproliferative Profiles” (J Med Chem, 2018).

What was measured:
Carbonic anhydrase 12 = Carbonic anhydrase 12 (Homo sapiens, UniProt O43570)
PC-3 [1] = test: Cytotoxicity against human PC3 cells assessed as cell viability at 30 uM after 48 hrs under hypoxic conditions by MTT assay (reference value: 100%); assay type: functional; details: PC-3, 48 h, read-out: Activity
Outline: (§1)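 Cells cultured in high-glucose DMEM with 20% FBS at 37 °C and 5% CO2, seeded at 1x10^4/well, then dosed 24 h later (0–200 μM) for 48 h. Hypoxia: 1% O2, 5% CO2, balance N2 in a hypoxic workstation; normoxia: 20% O2 in air, 5% CO2. MTT (1 mg/ml) for 30 min at 37 °C, formazan dissolved in DMSO, A550. Untreated control set to 100%; quadruplicates, ≥3 cell batches, mean ± S.E.M.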

PC-3 [2] = test: Cytotoxicity against human PC3 cells assessed as cell viability at 200 uM after 48 hrs under hypoxic conditions by MTT assay (reference value: 100%); assay type: functional; details: PC-3, 48 h, read-out: Activity
Outline: as §1

HT-29 [3] = test: Cytotoxicity against human HT-29 cells assessed as cell viability at 200 uM after 48 hrs under normoxic conditions by MTT assay (reference value: 100%); assay type: functional; details: for viability at 200 µM: Homo sapiens, HT-29, 48 h, read-out: Activity
Outline: as §1

MDA-MB-231 [4] = test: Cytotoxicity against human MDA-MB-231 cells assessed as reduction in cell viability after 48 hrs under hypoxic conditions by MTT assay; assay type: functional, cell-based; details: for IC50: MDA-MB-231, 48 h
Outline: as §1

HT-29 [5] = test: Cytotoxicity against human HT-29 cells assessed as reduction in cell viability after 48 hrs under normoxic conditions by MTT assay; assay type: functional, cell-based; details: for IC50: HT-29, 48 h
Outline: as §1

MDA-MB-231 [6] = test: Cytotoxicity against human MDA-MB-231 cells assessed as cell viability at 100 uM after 48 hrs under hypoxic conditions by MTT assay (reference value: 100%); assay type: functional; details: MDA-MB-231, 48 h, read-out: Activity
Outline: as §1

PC-3 [7] = test: Cytotoxicity against human PC3 cells assessed as cell viability at 100 uM after 48 hrs under normoxic conditions by MTT assay (reference value: 100%); assay type: functional; details: PC-3, 48 h, read-out: Activity
Outline: as §1

HT-29 [8] = test: Cytotoxicity against human HT-29 cells assessed as cell viability at 100 uM after 48 hrs under normoxic conditions by MTT assay (reference value: 100%); assay type: functional; details: for viability at 100 µM: Homo sapiens, HT-29, 48 h, read-out: Activity
Outline: as §1

PC-3 [9] = test: Cytotoxicity against human PC3 cells assessed as cell viability at 100 uM after 48 hrs under hypoxic conditions by MTT assay (reference value: 100%); assay type: functional; details: PC-3, 48 h, read-out: Activity
Outline: as §1

HT-29 [10] = test: Cytotoxicity against human HT-29 cells assessed as cell viability at 100 uM after 48 hrs under hypoxic conditions by MTT assay (reference value: 100%); assay type: functional; details: for viability at 100 µM: Homo sapiens, HT-29, 48 h, read-out: Activity
Outline: as §1

MDA-MB-231 [11] = test: Cytotoxicity against human MDA-MB-231 cells assessed as cell viability at 30 uM after 48 hrs under normoxic conditions by MTT assay (reference value: 100%); assay type: functional; details: MDA-MB-231, 48 h, read-out: Activity
Outline: as §1

HT-29 [12] = test: Cytotoxicity against human HT-29 cells assessed as cell viability at 30 uM after 48 hrs under normoxic conditions by MTT assay (reference value: 100%); assay type: functional; details: for viability at 30 µM: Homo sapiens, HT-29, 48 h, read-out: Activity
Outline: as §1

PC-3 [13] = test: Cytotoxicity against human PC3 cells assessed as cell viability at 200 uM after 48 hrs under normoxic conditions by MTT assay (reference value: 100%); assay type: functional; details: PC-3, 48 h, read-out: Activity
Outline: as §1

HT-29 [14] = test: Cytotoxicity against human HT-29 cells assessed as cell viability at 200 uM after 48 hrs under hypoxic conditions by MTT assay (reference value: 100%); assay type: functional; details: for viability at 200 µM: Homo sapiens, HT-29, 48 h, read-out: Activity
Outline: as §1

MDA-MB-231 [15] = test: Cytotoxicity against human MDA-MB-231 cells assessed as cell viability at 30 uM after 48 hrs under hypoxic conditions by MTT assay (reference value: 100%); assay type: functional; details: MDA-MB-231, 48 h, read-out: Activity
Outline: as §1

MDA-MB-231 [16] = test: Cytotoxicity against human MDA-MB-231 cells assessed as cell viability at 100 uM after 48 hrs under normoxic conditions by MTT assay (reference value: 100%); assay type: functional; details: MDA-MB-231, 48 h, read-out: Activity
Outline: as §1

Carbonic anhydrase 9 = Carbonic anhydrase 9 (Homo sapiens, UniProt Q16790); test: Inhibition of carbonic anhydrase 9 (unknown origin) preincubated for 15 mins by stopped flow CO2 hydration assay
PC-3 [17] = test: Cytotoxicity against human PC3 cells assessed as reduction in cell viability after 48 hrs under hypoxic conditions by MTT assay; assay type: functional, cell-based; details: for IC50: PC-3, 48 h
Outline: as §1

MDA-MB-231 [18] = test: Cytotoxicity against human MDA-MB-231 cells assessed as cell viability at 200 uM after 48 hrs under hypoxic conditions by MTT assay (reference value: 100%); assay type: functional; details: MDA-MB-231, 48 h, read-out: Activity
Outline: as §1

PC-3 [19] = test: Cytotoxicity against human PC3 cells assessed as reduction in cell viability after 48 hrs under normoxic conditions by MTT assay; assay type: functional, cell-based; details: for IC50: PC-3, 48 h
Outline: as §1

MDA-MB-231 [20] = test: Cytotoxicity against human MDA-MB-231 cells assessed as reduction in cell viability after 48 hrs under normoxic conditions by MTT assay; assay type: functional, cell-based; details: for IC50: MDA-MB-231, 48 h
Outline: as §1

PC-3 [21] = test: Cytotoxicity against human PC3 cells assessed as cell viability at 30 uM after 48 hrs under normoxic conditions by MTT assay (reference value: 100%); assay type: functional; details: PC-3, 48 h, read-out: Activity
Outline: as §1

MDA-MB-231 [22] = test: Cytotoxicity against human MDA-MB-231 cells assessed as cell viability at 200 uM after 48 hrs under normoxic conditions by MTT assay (reference value: 100%); assay type: functional; details: MDA-MB-231, 48 h, read-out: Activity
Outline: as §1

HT-29 [23] = test: Cytotoxicity against human HT-29 cells assessed as reduction in cell viability after 48 hrs under hypoxic conditions by MTT assay; assay type: functional, cell-based; details: for IC50: HT-29, 48 h
Outline: as §1

HT-29 [24] = test: Cytotoxicity against human HT-29 cells assessed as cell viability at 30 uM after 48 hrs under hypoxic conditions by MTT assay (reference value: 100%); assay type: functional; details: for viability at 30 µM: Homo sapiens, HT-29, 48 h, read-out: Activity
Outline: as §1

Chain of Carbonic anhydrase 12 (O43570 whole entry): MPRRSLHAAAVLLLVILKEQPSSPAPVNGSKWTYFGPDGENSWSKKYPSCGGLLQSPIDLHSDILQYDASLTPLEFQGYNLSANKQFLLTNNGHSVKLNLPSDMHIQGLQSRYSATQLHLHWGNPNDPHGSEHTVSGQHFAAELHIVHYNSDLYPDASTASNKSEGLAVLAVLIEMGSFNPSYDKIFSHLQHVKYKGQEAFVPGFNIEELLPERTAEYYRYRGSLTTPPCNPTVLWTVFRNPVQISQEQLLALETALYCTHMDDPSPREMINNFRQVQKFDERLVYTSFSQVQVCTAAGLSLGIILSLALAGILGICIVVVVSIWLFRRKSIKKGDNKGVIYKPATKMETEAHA

SMILES	Ki (Carbonic anhydrase 12) [nM]	viability at 30 µM (PC-3 [1]) [%]	viability at 200 µM (PC-3 [2]) [%]	viability at 200 µM (HT-29 [3]) [%]	Activity (MDA-MB-231 [4])	IC50 (MDA-MB-231 [4]) [µM]	Activity (HT-29 [5])	IC50 (HT-29 [5]) [µM]	viability at 100 µM (MDA-MB-231 [6]) [%]	viability at 100 µM (PC-3 [7]) [%]	viability at 100 µM (HT-29 [8]) [%]	viability at 100 µM (PC-3 [9]) [%]	viability at 100 µM (HT-29 [10]) [%]	viability at 30 µM (MDA-MB-231 [11]) [%]	viability at 30 µM (HT-29 [12]) [%]	viability at 200 µM (PC-3 [13]) [%]	viability at 200 µM (HT-29 [14]) [%]	viability at 30 µM (MDA-MB-231 [15]) [%]	viability at 100 µM (MDA-MB-231 [16]) [%]	Ki (Carbonic anhydrase 9) [nM]	other results
NS(=O)(=O)c1cc(NC(=O)c2ccc(F)cc2)c(OC(=O)c2ccc(F)cc2)c([N+](=O)[O-])c1	210	95.7	15.6	6.6	Dose-dependent effect	52.3	Dose-dependent effect	40.6	13.3	13.9	5.7	29.9	24.2	89.5	62.8	10.2	8.4	92.9	89.3	100	Activity (PC-3 [17]): Dose-dependent effect; IC50 (PC-3 [17]): 56.3 µM; viability at 200 µM (MDA-MB-231 [18]): 13%; Activity (PC-3 [19]): Dose-dependent effect; IC50 (PC-3 [19]): 30.6 µM; Activity (MDA-MB-231 [20]): Dose-dependent effect; IC50 (MDA-MB-231 [20]): > 200 µM; viability at 30 µM (PC-3 [21]): 51.6%; viability at 200 µM (MDA-MB-231 [22]): 85.8%; Activity (HT-29 [23]): Dose-dependent effect; IC50 (HT-29 [23]): 58.6 µM; viability at 30 µM (HT-29 [24]): 96.6%
COc1cccc(NC(=O)Nc2cc(S(N)(=O)=O)cc([N+](=O)[O-])c2O)c1	530																			460	
Cc1cc(C)[n+](-c2cc(S(N)(=O)=O)cc([N+](=O)[O-])c2O)c(C)c1.[O-][Cl+3]([O-])([O-])[O-]	220	97.7	88.9	89.4	Dose-dependent effect	> 200	Dose-dependent effect	> 200	111	58	97.2	104	62.5	40.7	101	50.3	59.4	98.9	2.9	150	Activity (PC-3 [17]): Dose-dependent effect; IC50 (PC-3 [17]): > 200 µM; viability at 200 µM (MDA-MB-231 [18]): 98.3%; Activity (PC-3 [19]): Dose-dependent effect; IC50 (PC-3 [19]): 140 µM; Activity (MDA-MB-231 [20]): Dose-dependent effect; IC50 (MDA-MB-231 [20]): < 30 µM; viability at 30 µM (PC-3 [21]): 77.4%; viability at 200 µM (MDA-MB-231 [22]): 4%; Activity (HT-29 [23]): Dose-dependent effect; IC50 (HT-29 [23]): > 200 µM; viability at 30 µM (HT-29 [24]): 72.2%
NS(=O)(=O)c1cc([N+](=O)[O-])c(OC(=O)c2ccccc2)c([N+](=O)[O-])c1	70																			90	
Nc1cc(S(N)(=O)=O)cc([N+](=O)[O-])c1O	200	81.8	55.3	105	Dose-dependent effect	> 200	Dose-dependent effect	> 200	72.8	91.8	107	58.4	93.2	93	95.7	92.3	100	81.3	81.4	210	Activity (PC-3 [17]): Dose-dependent effect; IC50 (PC-3 [17]): > 200 µM; viability at 200 µM (MDA-MB-231 [18]): 60.2%; Activity (PC-3 [19]): Dose-dependent effect; IC50 (PC-3 [19]): > 200 µM; Activity (MDA-MB-231 [20]): Dose-dependent effect; IC50 (MDA-MB-231 [20]): > 200 µM; viability at 30 µM (PC-3 [21]): 69.7%; viability at 200 µM (MDA-MB-231 [22]): 78.8%; Activity (HT-29 [23]): Dose-dependent effect; IC50 (HT-29 [23]): > 200 µM; viability at 30 µM (HT-29 [24]): 108%
CC(=O)Nc1nnc(S(N)(=O)=O)s1 [ACETAZOLAMIDE]																					Activity (HT-29 [3]): 96.9%; Activity (HT-29 [8]): 100.7%; Activity (HT-29 [10]): 101.7%; Activity (HT-29 [12]): 96.9%; Activity (HT-29 [14]): 90.9%; Activity (HT-29 [24]): 107.6%
NS(=O)(=O)c1cc(NC(=O)Nc2c(F)c(F)c(F)c(F)c2F)c(O)c([N+](=O)[O-])c1	80	63.2	50.6	99.6	Dose-dependent effect	101	Dose-dependent effect	> 200	50.2	61.7	102	53.2	70.2	95.7	106	60.2	65.3	56.2	66.7	290	Activity (PC-3 [17]): Dose-dependent effect; IC50 (PC-3 [17]): > 200 µM; viability at 200 µM (MDA-MB-231 [18]): 40.5%; Activity (PC-3 [19]): Dose-dependent effect; IC50 (PC-3 [19]): > 200 µM; Activity (MDA-MB-231 [20]): Dose-dependent effect; IC50 (MDA-MB-231 [20]): > 200 µM; viability at 30 µM (PC-3 [21]): 69%; viability at 200 µM (MDA-MB-231 [22]): 60.2%; Activity (HT-29 [23]): Dose-dependent effect; IC50 (HT-29 [23]): > 200 µM; viability at 30 µM (HT-29 [24]): 75.6%
